Compound activity (PubChem)
MrgX1 PAM = human MrgX1 positive allosteric modulation, primary screen | Q96LB2 | MrgX1-HEK293, Fluo-4 calcium flux, FDSS; active compounds read high | B-score at 10 µM | 310,000 tested, 0.63% active | AID 588675;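 active = plate-corrected calcium response at least 3 library SD above typical, normal starting fluorescence, not activating the receptor alone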;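 note: compound read alongside a low EC10 to EC30 dose of BAM8-22 agonist; peak minus trough fluorescence over baseline measured at the second addition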
Target sequence (Q96LB2 whole entry, looked up): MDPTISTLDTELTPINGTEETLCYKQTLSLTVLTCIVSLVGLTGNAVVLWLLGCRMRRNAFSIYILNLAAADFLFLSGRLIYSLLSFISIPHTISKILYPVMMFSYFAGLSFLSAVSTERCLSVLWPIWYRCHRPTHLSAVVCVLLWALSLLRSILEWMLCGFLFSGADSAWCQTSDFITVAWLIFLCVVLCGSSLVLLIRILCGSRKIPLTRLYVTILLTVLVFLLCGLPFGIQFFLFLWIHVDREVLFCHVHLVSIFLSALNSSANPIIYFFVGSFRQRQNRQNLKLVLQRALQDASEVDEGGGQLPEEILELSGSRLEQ
RGS4 inh = human RGS4 inhibition | P49798 | 310,000 tested, 0.45% active | HEK293 M3R/RGS4 inducible, Fluo-4 calcium flux; active compounds read high; triggered by carbachol at its EC20 | B-score at 10 µM | AID 463165;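 active = B-score, a plate-corrected calcium signal, over three deviations above library mean, with baseline fluorescence within five deviations of library mean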;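 note: RGS4 expression induced by doxycycline in cells with stable M3 receptor; B-score is computed from the integrated fluorescence ratio over baseline after carbachol; higher B-score means a larger calcium signal and so more RGS4 inhibition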
Target sequence (P49798 whole entry, looked up): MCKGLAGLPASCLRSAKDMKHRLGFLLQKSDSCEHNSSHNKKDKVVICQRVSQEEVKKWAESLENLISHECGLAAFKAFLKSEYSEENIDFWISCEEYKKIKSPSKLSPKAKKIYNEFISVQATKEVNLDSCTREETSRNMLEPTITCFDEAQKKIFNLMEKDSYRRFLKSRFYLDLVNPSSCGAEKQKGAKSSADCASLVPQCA
RGS4 act = potentiators or activators of RGS4 | 310,000 tested, 0.92% active | HEK293 M3R/inducible RGS4, carbachol calcium flux Fluo4; active compounds read low | B-score at 10 µM;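 active = B-score of the integrated calcium signal more than 4 SD below the library mean, with starting fluorescence not abnormally high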;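 note: negative B-score means reduced calcium response which marks RGS4 activation or potentiation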
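Detection: kinetic calcium fluorescence imaging with Fluo4-AM dye, 2 µM / Material: HEK293 cells with stable M3R and inducible RGS4 / Schedule: recording 10 s baseline at 1 Hz, 100 s post-agonist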
MrgX1 ag = activates human MrgX1 receptor signaling; MrgX1-HEK293 cells, Fluo-4 calcium fluorescence, agonist mode; active compounds read high; B-score at 10 µM; 310,000 tested, 0.44% active; AID 588627;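 active = calcium response B-score plate-corrected fluorescence ratio at least 3 library SD, with starting fluorescence B-score inside 5 SD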
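Test system: Stable human MrgX1 HEK293 cell line | Schedule: Overnight plating before 1 h dye loading | Read-out basis: Baseline-normalised fluorescence change ratio, B-scored | Detection: Kinetic calcium dye fluorescence, Fluo-4 NW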
MrgX1 antagonist = blocks BAM8-22 activation of human MrgX1 receptor; MRGX1-HEK293 calcium flux, Fluo-4, BAM8-22 antagonism; active compounds read low; B-score at 10 µM; AID 588676; 310,000 tested, 1.3% active; Q96LB2;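 active = calcium-response B-score plate-corrected more than 3 library SD below zero, starting fluorescence within 5 deviations, no agonist response on first addition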;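 note: peak minus trough fluorescence over baseline after final BAM8-22 challenge near maximal dose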
MrgX1 antag conf = reconfirmed antagonist of human MrgX1 receptor signaling. shares compounds with MrgX1 antagonist. MrgX1-HEK293, BAM8-22 calcium flux, Fluo-4; active compounds read low. remaining BAM8-22 calcium response % of control (active compounds read low), % at 10 µM. 2,300 tested, 19% active. AID 602420;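 active = remaining agonist calcium response no higher than 100% minus 3 SD of agonist-only control wells, with starting fluorescence near control levels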;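 note: agonist BAM8-22 given at a near maximal EC90 to ECmax level; peak minus minimum fluorescence divided by baseline after agonist addition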
HEK293 Ca flux = MrgX1 antagonist counter-screen hit in parental HEK293 cells. shares compounds with MrgX1 antagonist. Fluo-4 calcium fluorescence, FDSS. fluorescence ratio F(max-min)/F0 at 10 µM. 4,000 tested, 2% active. AID 624111;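 active = duplicate-averaged calcium fluorescence ratio at least three times the standard deviation of buffer wells, a nonspecific response in parental cells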
HEK293 Ca counter = counter-screen for MrgX1 allosteric activators: effect in parental HEK293 cells. shares compounds with MrgX1 antagonist. parental HEK293 calcium flux, Fluo-4 fluorescence ratio; active compounds read high. fluorescence ratio F(max-min)/F0 at 10 µM. 4,000 tested, 0.4% active. AID 624114;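 active = calcium fluorescence ratio, averaged over duplicates, at least 3 SD of the buffer-well ratio, meaning a nonspecific response in receptor-free cells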;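 note: untransfected parental HEK293 lacking MrgX1 used as counterscreen for MrgX1 allosteric activators; fluorescence change taken during the second addition on a kinetic imager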
HEK293 Ca cntr2 = counter-screen for MrgX1 activators: effect in parental HEK293 cells; fluorescence ratio F(max-min)/F0 at 10 µM; 4,000 tested, 8.7% active; shares compounds with MrgX1 antagonist; AID 624115; Fluo-4 calcium fluorescence (FDSS); active compounds read high;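 active = calcium fluorescence ratio at least three times the spread of buffer wells, meaning a non-specific response in parental cells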
Numbers without * were called inactive; i = inactive; . = not tested or not shown. Only some compounds are listed: those with a hit (about 3.5% of all), similar ones and a draw of the others.

SMILES	MrgX1 PAM	RGS4 inh	RGS4 act	MrgX1 ag	MrgX1 antagonist	MrgX1 antag conf	HEK293 Ca flux	HEK293 Ca counter	HEK293 Ca cntr2
CCn1c(/C=C/c2c(C)[nH]c3ccccc23)nc2ccccc2c1=O	i	i	i	i	-5.3*	i	i	i	i
COc1ccccc1CN=Cc1[nH]c2ccc(Br)c(Cl)c2c1O	i	i	i	i	i	.	.	.	.
COc1nc(Nc2ccccc2F)nc(OC)n1	i	i	i	i	-8.1*	i	i	i	i
O=C(Nc1ccc2c(c1)OCO2)c1cc(-c2cccnc2)nc2ccccc12	i	i	i	i	i	.	.	.	.
CCOC(=O)C(=O)c1csc(NC(=O)CCSc2ccc(C)cc2)n1	i	i	i	i	i	.	.	.	.
COc1ccccc1NC(=O)NC1(C)CCS(=O)(=O)C1 (centres undefined)	.	i	i	.	.	.	.	.	.
COc1ccc(NS(=O)(=O)c2ccc(C(=O)N3CCN(Cc4ccccc4)CC3)cc2)cc1	i	i	i	i	-5.9*	i	i	i	i
O=C(CNC(=O)C1COc2ccccc2O1)N/N=C\c1ccc(Cl)cc1 (centres undefined)	i	i	i	i	i	.	.	.	.
COc1ccc(N=Cc2cc3c(cc2O)OC(N)=C(C#N)C3c2ccccc2)cc1 (centres undefined)	i	i	i	i	-5.9*	i	i	i	i
CCO[C@@H]1OC(C(=O)N2CCN(C)CC2)=C[C@H](c2coc3ccccc3c2=O)[C@H]1CCCO	i	i	i	i	i	.	.	.	.
COc1ccccc1/C=C/C1C(C(=O)OCC(C)C)=C(C)N=C2SCCC(=O)N21 (centres undefined)	i	i	i	i	i	.	.	.	.
COc1cccc(C(=O)c2c[nH]c(C(=O)NCc3cccs3)c2)c1	i	i	i	i	-7.8*	i	i	i	i
CC(C)(C)OC(=O)N1CCC(CC2CC(c3ccc(Cl)cc3)=NO2)(C(=O)NCC2CCCCC2)CC1 (centres undefined)	i	i	i	i	i	.	.	.	.
COc1ccc(OC)c(-n2c(-c3ccccc3)n[nH]c2=S)c1	i	i	i	i	-5.2*	i	i	i	i
COc1ccc(Nc2oc(-c3ccc(OC)cc3)nc2C#N)cc1	i	i	i	i	-5.8*	i	i	i	i
Cc1ccc(S(=O)(=O)NCCC(=O)N2CCN(S(=O)(=O)c3ccccc3)CC2)cc1C	i	i	i	i	i	.	.	.	.
COc1cccc(C(=O)NC(=S)Nn2cnnc2)c1OC	i	i	i	i	i	.	.	.	.
CCOC(=O)c1cnc2ccccc2c1Nc1ccc2c(c1)OCCO2	i	i	i	i	-5.5*	i	i	i	i
CN(C)c1ccc(C=C2C(=O)OC(C)(C(C)(C)C)OC2=O)cc1 (centres undefined)	i	i	i	i	i	.	.	.	.
COc1ccc(CNC(=O)[C@@H](NC(=O)C2CCN(C(=O)[C@@H](N)CCSC)CC2)C(C)C)cc1	i	i	i	i	i	.	.	.	.
COc1ccc(CN2C(=O)c3cccnc3C2=O)cc1S(=O)(=O)N(C)Cc1ccco1	i	i	i	i	i	.	.	.	.
CCOC(=O)C1CCCN(C(=O)CCc2ccccc2)C1 (centres undefined)	i	i	i	i	-6.1*	i	i	i	i
O=C(Cc1ccccc1[N+](=O)[O-])NCc1ccco1	i	i	i	i	i	.	.	.	.
NC(=O)c1ccc(NC(=O)C2CCCO2)cc1 (centres undefined)	i	i	i	i	-5.9*	i	i	i	i
Cc1noc(C)c1C(=O)NCCCN1CCCC1=O	i	i	i	i	-4.9*	81%*	i	i	i
SMILES	MrgX1 PAM	RGS4 inh	RGS4 act	MrgX1 ag	MrgX1 antagonist	MrgX1 antag conf	HEK293 Ca flux	HEK293 Ca counter	HEK293 Ca cntr2
O=C(NCCOC(=O)c1cccs1)c1cccnc1	i	i	i	i	-7.8*	i	i	i	i
CCCN(CCC)S(=O)(=O)c1ccc(C(=O)Nc2nc3c(s2)CCc2ccccc2-3)cc1	i	i	i	i	-5.2*	i	i	i	i
CC(=O)COc1ncnc2c(Cl)cc(Cl)cc12	i	i	i	i	-4.9*	i	i	i	i
Cc1c(C(=O)N/N=C/c2ccoc2)cccc1[N+](=O)[O-]	i	i	i	i	i	.	.	.	.
O=C(CN1C(=O)NC2(CCCCC2)C1=O)Nc1cccc(S(=O)(=O)N2CCOCC2)c1	i	i	i	i	-5.4*	i	i	i	i
COC(=O)c1ccc(OC(=O)c2ccco2)cc1	i	i	i	i	i	.	.	.	.
Cc1ccc(NC(=O)CCN2C(=O)CSC2=O)c(C)c1	i	i	i	i	-4.6*	i	i	i	i
Cc1cc(CNC(=O)CC2C(=O)NCCN2CC(C)(C)C)nn1C (centres undefined)	i	i	i	i	i	.	.	.	.
O=S(=O)(Nc1ccccc1C(F)(F)F)c1ccc(-c2ccccn2)s1	i	i	i	i	i	.	.	.	.
COc1ccc(NS(=O)(=O)c2ccc(O)c(NC(=O)c3ccc(S(=O)(=O)N4CCCC4)cc3)c2)cc1	i	i	i	i	i	.	.	.	.
O=C(CC1C(=O)NC2CCCCC2N1C(=O)c1ccc(F)cc1)Nc1ccccc1 (centres undefined)	i	i	i	i	-4.8*	i	i	i	i
Cc1ccc(/C=N/n2c(C3CCCCC3)n[nH]c2=S)cc1	i	i	i	i	i	.	.	.	.
CCc1nnc(NC(=O)C2CCCN(S(=O)(=O)c3ccc(OC)cc3)C2)s1 (centres undefined)	i	i	i	i	i	.	.	.	.
